# Measurements taken from ChEMBL document CHEMBL1145173, “Stereoselective synthesis of [L-Arg-L/D-3-(2-naphthyl)alanine]-type (E)-alkene dipeptide isosteres and its application to the synthesis and biological evaluation of pseudopeptide analogues of the CXCR4 antagonist FC131” (J Med Chem, 2005).
# Where a SMILES comes first, the peptide text is derived from it.
# What was measured:
# [1] = system: MT4; assay: Cytotoxic concentration against the mock infected MT-4 cells; type: functional; conditions: Homo sapiens
# How it was run: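 MT-4 cells (RPMI 1640, 10% heat-inactivated FCS, penicillin/streptomycin) without virus, 1.5×10^4 cells/well, exposed to graded compound concentrations for 5 days at 37 °C in CO₂; viable cells counted by MTT method; CC₅₀ from loss of viability; mean of at least three independent experiments.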
# [2] = system: MT4; assay: Effective concentration against HIV-induced cytopathogenicity in MT-4 cells; type: functional, cell-based; conditions: Homo sapiens
# [3] = target: C-X-C chemokine receptor type 4 (Homo sapiens, UniProt P61073); assay: Inhibition of [125I]SDF-1 binding to C-X-C chemokine receptor type 4 expressed in CHO cells; type: cell-based
# Chain of C-X-C chemokine receptor type 4 (P61073 whole entry): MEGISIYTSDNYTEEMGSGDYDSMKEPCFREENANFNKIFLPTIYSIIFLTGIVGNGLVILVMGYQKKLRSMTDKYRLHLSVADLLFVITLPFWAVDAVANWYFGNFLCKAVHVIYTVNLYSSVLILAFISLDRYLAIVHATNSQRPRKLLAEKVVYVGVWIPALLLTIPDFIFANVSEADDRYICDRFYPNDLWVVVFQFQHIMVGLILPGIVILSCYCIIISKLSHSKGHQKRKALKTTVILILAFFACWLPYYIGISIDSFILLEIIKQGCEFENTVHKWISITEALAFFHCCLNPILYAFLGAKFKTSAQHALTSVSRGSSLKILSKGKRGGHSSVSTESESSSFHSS
IC50 [3] [nM],SMILES,CC50 [1] [µM],EC50 [2] [nM]
> 31000,N=C(N)NCCC[C@@H]1NC(=O)[C@@H](Cc2ccc(O)cc2)NC(=O)NC(=O)[C@@H](Cc2ccc3ccccc3c2)/C=C\[C@H](CCCN=C(N)N)NC1=O,> 100,2400
21000,N=C(N)NCCC[C@@H]1NC(=O)[C@@H](Cc2ccc(O)cc2)NC(=O)CNC(=O)[C@H](Cc2ccc3ccccc3c2)/C=C\[C@H](CCCN=C(N)N)NC1=O,> 100,9100
4.5,N=C(N)NCCC[C@@H]1NC(=O)[C@@H](Cc2ccc(O)cc2)NC(=O)NC(=O)[C@H](Cc2ccc3ccccc3c2)NC(=O)[C@H](CCCN=C(N)N)NC1=O,> 100,73

# The remaining lines, values behind:
SMILES,IC50 [3] [nM],CC50 [1] [µM],EC50 [2] [nM]
N=C(N)NCCC[C@@H]1NC(=O)[C@@H](Cc2ccc(O)cc2)NC(=O)CNC(=O)[C@@H](Cc2ccc3ccccc3c2)NC(=O)[C@H](CCCN=C(N)N)NC1=O,,> 100,1900
NC(N)=NCCC[C@@H]1NC(=O)[C@H](CCCN=C(N)N)NC(=O)[C@@H](Cc2ccc(O)cc2)NC(=O)C/C=C/[C@H](Cc2ccc3ccccc3c2)NC1=O,180,> 100,2400
N=C(N)NCCC[C@@H]1NC(=O)[C@@H](Cc2ccc(O)cc2)NC(=O)CNC[C@H](Cc2ccc3ccccc3c2)NC(=O)[C@H](CCCN=C(N)N)NC1=O,32,> 100,980
"NCCCC[C@@H]1NC(=O)[C@H](CCCN=C(N)N)NC(=O)[C@H](Cc2ccc(O)cc2)NC(=O)[C@@H](NC(=O)[C@H](Cc2ccc3ccccc3c2)NC(=O)[C@H](CCCN=C(N)N)NC(=O)[C@@H](N)CCCN=C(N)N)CSSC[C@@H](C(=O)N[C@@H](CCCN=C(N)N)C(=O)O)NC(=O)[C@H](CCCNC(N)=O)NC(=O)[C@H](CCCN=C(N)N)NC(=O)[C@H](Cc2ccc(O)cc2)NC(=O)[C@@H]2CCCN2C(=O)[C@@H](CCCCN)NC1=O (HELM PEPTIDE1{R.R.[O=C([C@H](Cc1ccc2ccccc2c1)N[*:1])[*:2]].C.Y.R.K.[dK].P.Y.R.[Cit].C.R}$PEPTIDE1,PEPTIDE1,4:R3-13:R3$$$V2.0) [listing 1 of 2 here]",3.9,,35
"NCCCC[C@@H]1NC(=O)[C@H](CCCN=C(N)N)NC(=O)[C@H](Cc2ccc(O)cc2)NC(=O)[C@@H](NC(=O)[C@H](Cc2ccc3ccccc3c2)NC(=O)[C@H](CCCN=C(N)N)NC(=O)[C@@H](N)CCCN=C(N)N)CSSC[C@@H](C(=O)N[C@@H](CCCN=C(N)N)C(=O)O)NC(=O)[C@H](CCCNC(N)=O)NC(=O)[C@H](CCCN=C(N)N)NC(=O)[C@H](Cc2ccc(O)cc2)NC(=O)[C@@H]2CCCN2C(=O)[C@@H](CCCCN)NC1=O (HELM PEPTIDE1{R.R.[O=C([C@H](Cc1ccc2ccccc2c1)N[*:1])[*:2]].C.Y.R.K.[dK].P.Y.R.[Cit].C.R}$PEPTIDE1,PEPTIDE1,4:R3-13:R3$$$V2.0) [listing 2 of 2 here]",,> 10,
Cc1cn([C@H]2C[C@H](N=[N+]=[N-])[C@@H](CO)O2)c(=O)[nH]c1=O [ZIDOVUDINE],,57,18
